Converted amounts (≈) assume the structure as drawn. The source made the active and inactive calls. No cut-off for these calls is given here.
Assays:
Saccharomyces cerevisiae [1] = experiment: Antifungal activity against Saccharomyces cerevisiae ATCC 9763 after 48 hrs by bromocresol green dye based assay; assay type: functional; conditions: ATCC 9763, 48 h
In short: (§1)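 S. cerevisiae grown 24 h in 1% malt extract broth, 250 rpm, 24 °C, diluted to 0.03 absorbance unit per mL. Inoculated onto compound in malt extract agar with bromocresol green (50 μg/mL). 2-fold series from 100 to 0.05 μg/mL in 1% DMSO. Incubated at 24 °C for 48 h. MIC read visually by blue-to-yellow colour change.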

Bacillus spizizenii [2] = experiment: Antibacterial activity against Bacillus subtilis ATCC 6633 after 48 hrs by resazurin dye based assay; assay type: functional; conditions: for MIC: ATCC 6633, 48 h
In short: (§2)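 Bacteria pre-grown 24 h in nutrient broth at 28 °C, 100−250 rpm, diluted to 0.01 absorbance unit per mL. Inoculated into wells of compound dispersed in nutrient agar with resazurin (12.5 μg/mL). Test range 100 to 0.05 μg/mL (2-fold dilutions, 1% DMSO). Incubated 48 h at 28 °C. MIC read visually by blue-to-pink colour change.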

[3] = (§3) Cytotoxicity against mouse NS1 cells after 48 hrs by resazurin dye based assay; assay type: functional
In short: (§4)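 NS-1 myeloma cells seeded at 50 000 cells/mL in DMEM + 10% FBS + 1% penicillin/streptomycin, 37 °C, 5% CO2. Compound range 100 to 0.05 μg/mL (2-fold dilutions, 1% DMSO). Resazurin (250 μg/mL, 10 μL) added at 48 h, then incubated a further 48 h. MIC end point read visually.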

Tritrichomonas suis [4] = experiment: Antiprotozoal activity against Tritrichomonas foetus KV1; assay type: functional
In short: (§5)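 Trophozoites seeded at 4 × 10^4 cells/mL in medium containing tryptone, yeast extract, glucose, L-cysteine, phosphates, ascorbic acid, FeSO4 and 10% newborn calf serum. Compound range 100 to 0.05 μg/mL in 1% DMSO. Plates held anaerobically at 37 °C.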

Escherichia coli = experiment: Antibacterial activity against Escherichia coli ATCC 25922 after 48 hrs by resazurin dye based assay; assay type: functional, organism-based; in short: as §2
Candida albicans = experiment: Antifungal activity against Candida albicans ATCC 10231 after 48 hrs by bromocresol green dye based assay; assay type: functional, organism-based
In short: as §1, with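 “C. albicans” for “S. cerevisiae”, “0.005” for “0.03”, “Test range” for “2-fold series from”, “Incubated” for “Incubated at”, “°C,” for “°C for”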

Saccharomyces cerevisiae [5] = experiment: Antifungal activity against Saccharomyces cerevisiae ATCC 9763 up to 100 ug/ml 48 hrs by bromocresol green dye based assay; assay type: functional, organism-based; in short: as §1
Mus musculus [6] = species: Mus musculus; experiment: as §3; assay type: functional; in short: as §4
Tritrichomonas suis [7] = experiment: Antiprotozoal activity against Tritrichomonas foetus KV1 up to 100 ug/ml; assay type: functional, organism-based; in short: as §5
Mus musculus [8] = species: Mus musculus; experiment: Cytotoxicity against mouse NS1 cells up to 100 ug/ml 48 hrs by resazurin dye based assay; assay type: functional, cell-based; in short: as §4
Bacillus spizizenii [9] = experiment: Antibacterial activity against Bacillus subtilis ATCC 6633 up to 100 ug/ml 48 hrs by resazurin dye based assay; assay type: functional, organism-based; in short: as §2

Structure (SMILES) | Activity (Escherichia coli) | Activity (Candida albicans) | Activity (Bacillus spizizenii [2]) | Activity (Mus musculus [6]) | Activity (Tritrichomonas suis [4]) | also measured
Clc1ccccc1C(c1ccccc1)(c1ccccc1)n1ccnc1 [CLOTRIMAZOLE] | – | – | – | – | – | MIC (Saccharomyces cerevisiae [1]): 0.2 µg/mL (≈ 0.58 µM)
COc1cc(O)c2c(c1C)[C@H](C)[C@](O)(COC(=O)c1c(C)c(C)c(O)c(C)c1O)OC2=O | inactive | inactive | – | – | – | MIC (Bacillus spizizenii [2]): 25 µg/mL (≈ 56 µM); MIC [3]: 100 µg/mL (≈ 224 µM); MIC (Tritrichomonas suis [4]): 50 µg/mL (≈ 112 µM); MIC (Saccharomyces cerevisiae [1]): 50 µg/mL (≈ 112 µM)
COc1cc(O)c2c(c1C)[C@H](C)[C@](O)(COC(=O)c1c(C)cc3c(c1O)C(=O)c1c(O)cc(O)cc1C3=O)OC2=O | inactive | inactive | – | – | – | MIC (Bacillus spizizenii [2]): 25 µg/mL (≈ 44.3 µM); MIC [3]: 100 µg/mL (≈ 177 µM); MIC (Tritrichomonas suis [4]): 12.5 µg/mL (≈ 22.1 µM); Activity (Saccharomyces cerevisiae [5]): inactive
CC1(C)S[C@@H]2[C@H](NC(=O)[C@H](N)c3ccccc3)C(=O)N2[C@H]1C(=O)O [AMPICILLIN] | – | – | – | – | – | MIC (Bacillus spizizenii [2]): 0.4 µg/mL (≈ 1.14 µM)
COc1cc(O)c2c(c1C)[C@H](C)[C@](O)(C[S+](C)[O-])OC2=O (some centres not stated) | inactive | inactive | inactive | inactive | inactive | –
COc1cc(O)c2c(c1C)[C@](C)(O)[C@H](C)OC2=O | inactive | inactive | inactive | inactive | inactive | –
Cc1c(O)cc(O)c2c1[C@H](C)[C@](O)(CO)OC2=O | inactive | inactive | inactive | inactive | inactive | –
O=c1[nH]cc(F)c(=O)[nH]1 [FLUOROURACIL] | – | – | – | – | – | MIC [3]: 0.8 µg/mL (≈ 6.15 µM)
COC(=O)Nc1nc2cc(C(=O)c3ccccc3)ccc2[nH]1 [MEBENDAZOLE] | – | – | – | – | – | MIC (Tritrichomonas suis [4]): 1.6 µg/mL (≈ 5.42 µM)
COc1cc(O)c2c(c1C)[C@H](C)[C@](O)(CSCC(O)C(=O)O)OC2=O (some centres not stated) | inactive | inactive | inactive | inactive | inactive | –
COc1cc(OC)c2c(c1C)[C@](C)(O)[C@H](C)OC2=O | inactive | inactive | inactive | inactive | inactive | –
COc1cc(O)c2c(c1C)[C@H](C)[C@](O)(COC(=O)c1c(O)cc(O)c(C)c1C)OC2=O | inactive | inactive | – | – | – | MIC (Bacillus spizizenii [2]): 50 µg/mL (≈ 116 µM); MIC [3]: 100 µg/mL (≈ 231 µM); Activity (Tritrichomonas suis [7]): inactive
COc1cc(O)c2c(c1C)[C@H](C)[C@](O)(CO)OC2=O | inactive | inactive | inactive | inactive | inactive | –
COc1cc(O)cc2c1C(=O)c1c(O)cc(C)cc1C2=O [QUESTIN] | inactive | inactive | – | – | – | MIC (Tritrichomonas suis [4]): 12.5 µg/mL (≈ 44 µM); Activity (Saccharomyces cerevisiae [5]): inactive; Activity (Mus musculus [8]): inactive; Activity (Bacillus spizizenii [9]): inactive
COc1cc(O)c2c(c1C)[C@H](C)[C@H](CO)OC2=O | inactive | inactive | inactive | inactive | inactive | –
